From paper PMC4369925 (Current molecular medicine, 2014)
Residues, ends and D or L forms follow the SMILES beside them.

Columns and labels:
rPRCP1 [1] = target: T1, rPRCP1 (Homo sapiens, UniProt P42785); test: Peptide inhibition of rPRCP1 hydrolysis of APpNA; type: biochemical
T1 sequence (P42785 46-496): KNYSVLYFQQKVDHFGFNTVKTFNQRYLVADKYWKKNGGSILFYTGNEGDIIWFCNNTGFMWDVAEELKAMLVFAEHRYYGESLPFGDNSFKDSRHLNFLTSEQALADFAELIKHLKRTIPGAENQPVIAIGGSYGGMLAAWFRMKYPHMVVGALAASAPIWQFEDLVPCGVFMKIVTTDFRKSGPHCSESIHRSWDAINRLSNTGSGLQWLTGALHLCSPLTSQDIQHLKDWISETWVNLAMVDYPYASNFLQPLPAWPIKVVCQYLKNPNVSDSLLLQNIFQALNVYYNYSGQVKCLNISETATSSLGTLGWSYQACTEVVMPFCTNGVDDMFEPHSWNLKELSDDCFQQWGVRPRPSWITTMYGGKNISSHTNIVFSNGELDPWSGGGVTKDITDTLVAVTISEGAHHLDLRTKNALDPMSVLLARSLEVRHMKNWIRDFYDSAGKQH
Procedure, shortened: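 Recombinant PRCP1 hydrolysis of APpNA was measured at 37°C with sub-saturating substrate relative to Km. The initial hydrolysis rate was read at 405 nm in triplicate. Percent inhibition = [1 − (sample − blank)/(total − blank)] × 100, and IC50 and inhibition type were derived from it.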

rPRCP1 [2] = target: T1, rPRCP1; test: Hydrolysis of X-Pro-pNA chromogenic substrates by rPRCP1; type: biochemical; conditions: for ratio of Km to the Km of GPpNA: rPRCP1, X-Pro-pNA, 37°C 1 h, 405 nm, ratio <1 more selective than GPpNA
Procedure, shortened: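 Recombinant PRCP1 was expressed in Schneider 2 cells. Increasing concentrations of X-Pro-pNA substrates were incubated with it in HEPES-carbonated buffer (pH 7.1, 2 mM CaCl2, 1 mM MgCl2, 0.1% gelatin) at 37°C for 1 h in the dark; two substrates needed 24 h. pNA release was read at 405 nm. Runs were in duplicate, at least 3 times, and data were fit to Michaelis–Menten.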

[3] = test system: PRCP1-dependent PK activation on HPAEC; test: PRCP1-dependent PK activation; type: cell-based, human; conditions: 25 nM rPK + 25 nM HK on HPAEC
rPRCP activation of PK = rPRCP activation of PK bound to HK on microtiter plate; type: biochemical, human; conditions: rPRCP 3 μg, HK-coated plate, 1 h
Procedure, shortened: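 Plasma PK, wild-type rPK or mutant rPKs (25 nM) were added to HK-coated microtiter wells with or without recombinant PRCP in HEPES-carbonate buffer pH 7.1 for 1 h at 37°C. Some wells also received a peptide blocking PK–HK binding (0.1 mM). S2302 (0.5 mM) was then added for 1 h at 37°C and read at 405 nm; three experiments.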

plasma kallikrein = test: Autoactivation of human plasma PK with rPKs, fluid-phase assay; type: biochemical; conditions: 1 h
Procedure, shortened: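 Recombinant PK was expressed in stably transfected HEK cells in serum-free conditioned medium, purified by S-Sepharose cation exchange (pH 5.2, NaCl gradient) and dialysed into TBS pH 7.4. Plasma PK and rPKs, 25 nM each, were incubated in triplicate for 1 h at 37°C. […], kallikrein was assayed with or without a kallikrein inhibitor using 0.5 mM S2302 for 1 h at 37°C, read at 405 nm.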

## CSCC[C@H](NC(=O)[C@H](CCC(N)=O)NC(=O)[C@H](C)NC(=O)[C@H](CCCCN)NC(=O)CNC(=O)[C@@H](N)CC(=O)O)C(=O)N[C@@H](CCC(N)=O)C(=O)N[C@@H](CO)C(=O)N1CCC[C@H]1C(=O)N[C@@H](C)C(=O)O [DGK10] (H-DGKAQMQSPA-OH)
rPRCP1 [1]
  IC50: 600 µM

## Ala-Pro-paranitroanilide [APpNA, reference compound]
rPRCP1 [2]
  ratio of Km to the Km of GPpNA: 0.4

## wild type rPK: recombinant wild type human prekallikrein
[3]
  activation to plasma kallikrein on HPAEC (in words): less than half
rPRCP activation of PK; 25 nM PK
  degree of activation by rPRCP relative to wild type plasma PK: about 66%

## rPK^P637A: recombinant PK, C-terminal Pro-Ala replaced by Ala-Ala
rPRCP activation of PK; 25 nM rPK
  activability by rPRCP (in words): significantly more activable by rPRCP than wild type rPK
Plasma kallikrein; plasma PK 25 nM + rPK 25 nM, S2302
  autoactivation of plasma PK (in words): lower threshold for autoactivation

## Cc1cc(Oc2nc(Oc3cccc(C(=N)N)c3)c(F)c(NC(C)CCc3ccccc3)c2F)c(C(=O)O)cc1N(C)C (centres unmarked) [PF048, reference compound]
Plasma kallikrein; 100 nM inhibitor, plasma PK 25 nM + rPK mutants 25 nM
  block of autoactivation of PK (in words): block

## Ser-Pro-paranitroanilide [SPpNA]
rPRCP1 [2]; rPRCP1, Michaelis-Menten fit
  product turnover (kcat) compared with APpNA and GPpNA: not significantly different
rPRCP1 [2]
  ratio of Km to the Km of GPpNA: 0.23
rPRCP1 [2]; rPRCP hydrolysis
  catalytic efficiency (kcat/Km), times higher than GPpNA: 6-7 times
rPRCP1 [2]; rPRCP hydrolysis, printed as 'at least'
  catalytic efficiency (kcat/Km), fold higher than APpNA: 2-3 fold
